# What was measured:
# [1] = biological target: Sodium-dependent serotonin transporter (Rattus norvegicus, UniProt P31652); test: Inhibition of [3H]citalopram binding to Serotonin transporter (5-HTT) in rat cortical tissue.
# How it was run: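 Rat cortical P2 fraction homogenized in 16 volumes of ice-cold 25 mM sodium phosphate, pH 7.7. [3H]citalopram at 2 nM final; 1 µM clomipramine defines nonspecific binding. Usually seven drug concentrations, triplicates, organic solvent ≤0.3 vol %. Incubated 3 h at 0 °C, then filtered on PEI-soaked glass fibre and counted. IC50 and Hill coefficients from dose-response curves.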
# [2] = biological target: T1, Sodium-dependent dopamine transporter (Rattus norvegicus, UniProt P23977); test: Inhibition of [3H]WIN-35428 binding to the cocaine binding site on the dopamine transporter (DAT) in synaptosomal membrane preparations from rat striatal tissue.; format: cell membranes, Striatum
# T1 sequence (P23977 whole entry): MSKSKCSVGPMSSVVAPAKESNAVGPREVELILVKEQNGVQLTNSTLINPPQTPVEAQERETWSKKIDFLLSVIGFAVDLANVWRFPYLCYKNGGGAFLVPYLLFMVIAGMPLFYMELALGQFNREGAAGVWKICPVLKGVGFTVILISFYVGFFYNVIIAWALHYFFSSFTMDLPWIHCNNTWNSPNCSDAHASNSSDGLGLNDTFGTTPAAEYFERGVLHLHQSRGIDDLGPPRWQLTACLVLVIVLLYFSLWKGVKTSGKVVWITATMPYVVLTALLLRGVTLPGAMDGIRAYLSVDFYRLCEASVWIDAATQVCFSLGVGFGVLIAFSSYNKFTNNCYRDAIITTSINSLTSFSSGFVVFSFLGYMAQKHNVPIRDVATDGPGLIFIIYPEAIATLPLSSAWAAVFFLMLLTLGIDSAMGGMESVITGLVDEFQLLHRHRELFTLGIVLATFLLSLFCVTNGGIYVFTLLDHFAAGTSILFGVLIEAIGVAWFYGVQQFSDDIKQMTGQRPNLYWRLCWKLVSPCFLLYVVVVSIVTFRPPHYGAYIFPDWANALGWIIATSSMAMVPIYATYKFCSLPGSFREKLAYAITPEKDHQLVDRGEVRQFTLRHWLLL
# [3] = biological target: T1, Sodium-dependent dopamine transporter; test: Inhibition of [3H]DA uptake at DAT in rat striatal synaptosomes.
# [4] = biological target: Sodium-dependent serotonin transporter (Rattus norvegicus) (UniProt P31652); test: Inhibition of [3H]citalopram binding to Serotonin transporter (5-HTT) in rat cortical tissue […]; settings: 10 uM
# Sodium-dependent serotonin transporter (Rattus norvegicus), sequence (P31652 whole entry): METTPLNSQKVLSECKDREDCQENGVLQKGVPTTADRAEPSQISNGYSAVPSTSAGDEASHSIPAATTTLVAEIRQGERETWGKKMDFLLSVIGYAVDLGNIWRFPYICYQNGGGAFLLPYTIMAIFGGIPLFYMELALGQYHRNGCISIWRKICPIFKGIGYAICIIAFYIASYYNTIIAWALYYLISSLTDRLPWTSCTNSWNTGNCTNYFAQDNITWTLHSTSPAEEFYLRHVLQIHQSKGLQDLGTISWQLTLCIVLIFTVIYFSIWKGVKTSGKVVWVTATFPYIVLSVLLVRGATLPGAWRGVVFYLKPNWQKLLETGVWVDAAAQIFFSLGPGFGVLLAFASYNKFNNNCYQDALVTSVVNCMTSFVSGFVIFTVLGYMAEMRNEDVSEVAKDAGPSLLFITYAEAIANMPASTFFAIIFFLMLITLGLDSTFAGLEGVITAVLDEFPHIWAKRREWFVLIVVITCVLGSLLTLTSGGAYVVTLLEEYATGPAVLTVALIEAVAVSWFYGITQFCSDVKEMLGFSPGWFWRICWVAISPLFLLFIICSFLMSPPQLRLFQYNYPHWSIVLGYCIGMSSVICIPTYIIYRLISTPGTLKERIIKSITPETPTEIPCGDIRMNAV
# How it was run: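 Rat cortical P2 membranes in 25 mM sodium phosphate, pH 7.7; 1 µM clomipramine defines nonspecific binding. Incubated 3 h at 0 °C, then rapid filtration on PEI-presoaked filters and radioactivity counting.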
# [5] = biological target: Monoamine transporters; serotonin & dopamine (Rattus norvegicus) (UniProt P31652+P23977); test: Selectivity ratio for DAT binding compared to 5-HTT binding.; format: protein assay
# Monoamine transporters; serotonin & dopamine (Rattus norvegicus), sequence (P23977 whole entry, looked up): as the sequence (P23977 whole entry) above
# Monoamine transporters; serotonin & dopamine (Rattus norvegicus), sequence (P31652 whole entry, looked up): as the sequence (P31652 whole entry) above
# Sodium-dependent serotonin transporter, sequence (P31652 whole entry): as above
compound,measurement,setting,value
c1ccc(CN2CC3CCC(C3)C2)cc1,IC50,[1],> 10000 nM
same,IC50,[2],24300 nM
same,IC50,[3],35700 nM
same,inhibition,[4],24.4%
same,Selectivity ratio,[5],> 0.41
c1ccc(CN2CC3CCC(C2)C3OC(c2ccccc2)c2ccccc2)cc1 (stereo in doubt; 17a) [listing 1 of 2 here],inhibition,[4],61%
same,Selectivity ratio,[5],27
OC1C2CCC1CN(Cc1ccccc1)C2 (stereo unspecified),IC50,[1],> 10000 nM
same,IC50,[2],22100 nM
same,IC50,[3],45000 nM
same,inhibition,[4],23.8%
same,Selectivity ratio,[5],> 0.45
c1ccc(CN2CC3CCC(C2)C3OC(c2ccccc2)c2ccccc2)cc1 (stereo in doubt; 17a) [listing 2 of 2 here],IC50,[1],10000 nM
same,IC50,[2],363 nM
same,IC50,[3],735 nM
OC1(c2ccc(Cl)cc2)C2CCC1CN(Cc1ccccc1)C2 (stereo unspecified),IC50,[1],997 nM
same,IC50,[2],1510 nM
same,IC50,[3],2630 nM
same,Selectivity ratio,[5],0.66
c1ccc(CN2CC3CCC(C2)C3c2ccccc2)cc1 (stereo in doubt; 14) [3-BENZYL-8-PHENYL-3-AZA-BICYCLO[3.2.1]OCTANE (STEREOISOMERIC MIX)],IC50,[1],3880 nM
same,IC50,[2],785 nM
same,IC50,[3],4450 nM
Clc1ccc(C2C3CCC2CN(Cc2ccccc2)C3)cc1 (stereo unspecified),IC50,[1],402 nM
same,IC50,[2],95.5 nM
same,IC50,[3],601 nM
same,Selectivity ratio,[5],4.2
c1ccc(CN2CC3CCC(C2)C3c2ccccc2)cc1 (stereo in doubt; 8a) [3-BENZYL-8-PHENYL-3-AZA-BICYCLO[3.2.1]OCTANE (STEREOISOMERIC MIX)],IC50,[1],3460 nM
same,IC50,[2],234 nM
same,IC50,[3],309 nM
OC1(c2ccccc2)C2CCC1CNC2 (stereo unspecified),IC50,[3],8480 nM
same,inhibition,[4],46.2%
CN1CC2CCC(C1)C2(O)c1ccccc1 (stereo unspecified),IC50,[1],> 10000 nM
same,IC50,[2],10100 nM
same,IC50,[3],9770 nM
same,inhibition,[4],27.8%
same,Selectivity ratio,[5],> 1
c1ccc(CN2CC3CCC(C2)C3OC(c2ccccc2)c2ccccc2)cc1 (stereo in doubt; 17b) [listing 1 of 2 here],IC50,[1],> 10000 nM
same,IC50,[2],536 nM
same,IC50,[3],1980 nM
Clc1ccc(C2C3CCC2CNC3)cc1 (stereo unspecified),IC50,[1],363 nM
same,IC50,[2],81.5 nM
same,IC50,[3],478 nM
same,Selectivity ratio,[5],4.4
c1ccc(C2C3CCC2CNC3)cc1 (stereo unspecified),IC50,[1],4000 nM
same,IC50,[2],258 nM
same,IC50,[3],893 nM
same,Selectivity ratio,[5],16
BrC1C2CCC1CN(Cc1ccccc1)C2 (stereo unspecified),IC50,[1],> 10000 nM
same,IC50,[3],8640 nM
same,inhibition,[4],30.4%
same,Selectivity ratio,[5],> 2.2
c1ccc(CN2CC3CCC(C2)C3c2ccccc2)cc1 (stereo in doubt; 14),Selectivity ratio,[5],4.9
c1ccc(CN2CC3CCC(C2)C3c2ccccc2)cc1 (stereo in doubt; 8a),Selectivity ratio,[5],14.8
c1ccc(CN2CC3CCC(C2)C3OC(c2ccccc2)c2ccccc2)cc1 (stereo in doubt; 17b) [listing 2 of 2 here],inhibition,[4],29.8%
same,Selectivity ratio,[5],> 18
CN1CC2CCC(C1)C2c1ccc(Cl)cc1 (stereo unspecified),IC50,[1],220 nM
same,IC50,[3],926 nM
same,Selectivity ratio,[5],0.81
CN1CC2CCC(C1)C2c1ccccc1 (stereo unspecified),IC50,[1],1850 nM
same,IC50,[2],360 nM
same,IC50,[3],1040 nM
same,Selectivity ratio,[5],5.1
OC1(c2ccccc2)C2CCC1CN(Cc1ccccc1)C2 (stereo unspecified),IC50,[1],3060 nM
same,IC50,[2],17500 nM
same,IC50,[3],27100 nM
same,Selectivity ratio,[5],0.17
